Series [1] concerns the target T1, Sonic hedgehog protein (Homo sapiens, UniProt Q15465). Description: Binding affinity to N-terminal Shh by surface plasmon resonance assay. A digest of the protocol: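 SPR (Biacore T100) at 25 °C; ShhN amine-coupled to CM4 chip at 10 µg/mL in 10 mM sodium acetate pH 5.5 (1000–1200 RU), underivatized reference surface. Running/sample buffer 0.01 M HEPES pH 7.4, 0.15 M NaCl, 0.05% P20, 5% DMSO; compounds serially diluted 0.78–25 µM, 2 min injections at 80 µL/min; double referencing plus DMSO solvent correction.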

The target in series [2] is Sonic hedgehog protein (Mus musculus) (UniProt Q62226). Description: Inhibition of N-palmitoylated Shh in mouse Shh Light2 cells after 30 hrs by firefly luciferase reporter gene assay. Conditions: Shh Light II. The format is functional, cell-based. The essentials:
(§1)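 Shh-LIGHT2 (NIH3T3 with Gli-luciferase) cultured in DMEM/10% calf serum with G-418 and Zeocin, grown to confluence (~5–7 days); compounds added in DMEM with 0.5% calf serum, 30 h at 37 °C; pathway activity read as luminescence with Bright-Glo reagent.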

Series [3] can be described thus: Cytotoxicity against mouse Shh Light2 cells assessed as cell viability. It counts as cell-based. The note with it: shh light ii. The essentials:
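Shh-LIGHT2 (NIH3T3 with Gli-luciferase) grown in DMEM/10% calf serum with G-418 and Zeocin, plated and grown to confluence (~5–7 days); treated in DMEM with 0.5% calf serum for 30 h at 37 °C; viability read by CellTiter-Glo luminescence after 10 min at room temperature.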

The target of series [4] is Sonic hedgehog protein (Mus musculus) (UniProt Q62226). The experiment in a line: Inhibition of N-palmitoylated Shh in mouse Shh Light2 cells at 6.25 uM after 30 hrs by firefly luciferase reporter gene assay. It counts as functional, cell-based. The note with it: Shh Light II. The essentials:
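Shh-LIGHT2 (NIH3T3 carrying Gli-luciferase reporter) grown to confluence over about 5-7 days in DMEM, 10% calf serum, G-418 and Zeocin at 37 °C. Treated in DMEM with 0.5% calf serum for 30 h. Readout by luminescence with Bright-Glo. Parallel identically treated wells read with CellTiter-Glo after 10 min at room temperature.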

For series [5] the target is unchanged. The experiment in a line: Inhibition of Shh in MEF deficient in ptch1 gene assessed as beta-galactosidase activity at 6.6 uM after 30 hrs by luminometry.
Series [6] has the same target. Description: Inhibition of N-palmitoylated Shh in mouse Shh Light2 cells at > 30 uM after 30 hrs by firefly luciferase reporter gene assay. The format is functional, cell-based. The note with it: Shh Light II. The essentials: as §1
Series [7] shares this target. The experiment in a line: Inhibition of N-palmitoylated Shh in mouse Shh Light2 cells at 6.3 to 50 uM after 30 hrs by firefly luciferase reporter assay in presence of 3.6 uM Smo agonist purmorphamine. The note with it: Shh Light II. The format is functional, cell-based. A digest of the protocol: as §1
For series [8] the target is unchanged. Description: Inhibition of N-palmitoylated Shh in mouse Shh Light2 cells at 6.3 to 50 uM after 30 hrs by firefly luciferase reporter assay in presence of 100 nM Smo agonist SAG. It counts as functional, cell-based. Conditions: Shh Light II. A digest of the protocol:
as §1

Series [9] has the same target. The experiment in a line: Inhibition of N-terminal Shh-induced differentiation in mouse C3H10T1/2 cells assessed as inhibition of alkaline phosphatase induction. The format is cell-based. Conditions: C3H 10T1/2.
For series [10] the target is unchanged. Description: Inhibition of N-terminal Shh-induced differentiation in mouse C3H10T1/2 cells assessed as inhibition of alkaline phosphatase induction in presence of 3.6 uM purmorphamine. The format is cell-based. Conditions: C3H 10T1/2.
Series [11] concerns the target T1, Sonic hedgehog protein. The experiment in a line: Inhibition of N-terminal N-palmitoylated Shh-mediated Gli2 transcription in human keratinocytes at 100 uM after 30 hrs by real-time quantitative PCR analysis. The format is cell-based.
The target in series [12] is T1, Sonic hedgehog protein. The experiment in a line: Inhibition of N-terminal N-palmitoylated Shh-mediated Gli1 transcription in human keratinocytes after 30 hrs by real-time quantitative PCR analysis. It counts as cell-based.
Series [13] addresses T1, Sonic hedgehog protein. Description: Inhibition of N-terminal N-palmitoylated Shh-mediated Gli1 transcription in human keratinocytes after 30 hrs by real-time quantitative PCR analysis in presence of 3.6 uM Smo agonist purmorphamine. The format is functional, cell-based.
For series [14], the target named is T1, Sonic hedgehog protein. The experiment in a line: Inhibition of N-terminal N-palmitoylated Shh-mediated Gli1 transcription in human keratinocytes after 30 hrs by real-time quantitative PCR analysis in presence of 100 nM Smo agonist SAG. The format is functional, cell-based.
The target of series [15] is T1, Sonic hedgehog protein. The experiment in a line: Inhibition of N-terminal N-palmitoylated Shh-mediated Gli2 transcription in human keratinocytes after 30 hrs by real-time quantitative PCR analysis in presence of 3.6 uM Smo agonist purmorphamine. The format is functional, cell-based.
The target in series [16] is T1, Sonic hedgehog protein. The experiment in a line: Inhibition of N-terminal N-palmitoylated Shh-mediated Gli2 transcription in human keratinocytes after 30 hrs by real-time quantitative PCR analysis in presence of 100 nM Smo agonist SAG. The format is functional, cell-based.
Series [17] concerns the target T1, Sonic hedgehog protein. The experiment in a line: Inhibition of Shh-mediated Gli1 mRNA transcription in human synthetic skin by real-time quantitative PCR analysis.
Series [18] concerns the target T1, Sonic hedgehog protein. The experiment in a line: Inhibition of Shh-mediated Gli2 mRNA transcription in human synthetic skin by real-time quantitative PCR analysis.
Series [19] has as its target Sonic hedgehog protein (Mus musculus) (UniProt Q62226). Description: Inhibition of Shh in MEF deficient in ptch1 gene assessed as beta-galactosidase activity at 1.56 to 25 uM after 30 mins by luminometry. Conditions: in the assay text read “30 hrs” for “30 mins”. The essentials:
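Ptc1−/− mouse embryonic fibroblasts carrying β-galactosidase construct, grown in DMEM/10% FBS to confluence (3–4 days, 37 °C); compounds in DMEM/0.5% FBS for 30 h; Beta-Glo reagent added with 30 min gentle agitation at room temperature, then luminescence read.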

Series [20] concerns the target Smoothened homolog (Mus musculus) (UniProt P56726). The experiment in a line: Displacement of BODIPY-cyclopamine from Smo expressed in HEK293T cells after 30 mins. Conditions: HEK-293T.

pKd: −log10 of the molar value. Active and inactive are the calls of the source. The rule behind the calls is not given here.

T1 sequence (Q15465 24-197 limits assumed): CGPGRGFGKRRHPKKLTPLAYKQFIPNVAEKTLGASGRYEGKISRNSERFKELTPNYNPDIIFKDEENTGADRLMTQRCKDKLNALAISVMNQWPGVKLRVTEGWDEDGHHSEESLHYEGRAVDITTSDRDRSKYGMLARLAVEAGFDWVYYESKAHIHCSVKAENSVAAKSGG
Sequence of Smoothened homolog (Mus musculus) (P56726 whole entry, looked up): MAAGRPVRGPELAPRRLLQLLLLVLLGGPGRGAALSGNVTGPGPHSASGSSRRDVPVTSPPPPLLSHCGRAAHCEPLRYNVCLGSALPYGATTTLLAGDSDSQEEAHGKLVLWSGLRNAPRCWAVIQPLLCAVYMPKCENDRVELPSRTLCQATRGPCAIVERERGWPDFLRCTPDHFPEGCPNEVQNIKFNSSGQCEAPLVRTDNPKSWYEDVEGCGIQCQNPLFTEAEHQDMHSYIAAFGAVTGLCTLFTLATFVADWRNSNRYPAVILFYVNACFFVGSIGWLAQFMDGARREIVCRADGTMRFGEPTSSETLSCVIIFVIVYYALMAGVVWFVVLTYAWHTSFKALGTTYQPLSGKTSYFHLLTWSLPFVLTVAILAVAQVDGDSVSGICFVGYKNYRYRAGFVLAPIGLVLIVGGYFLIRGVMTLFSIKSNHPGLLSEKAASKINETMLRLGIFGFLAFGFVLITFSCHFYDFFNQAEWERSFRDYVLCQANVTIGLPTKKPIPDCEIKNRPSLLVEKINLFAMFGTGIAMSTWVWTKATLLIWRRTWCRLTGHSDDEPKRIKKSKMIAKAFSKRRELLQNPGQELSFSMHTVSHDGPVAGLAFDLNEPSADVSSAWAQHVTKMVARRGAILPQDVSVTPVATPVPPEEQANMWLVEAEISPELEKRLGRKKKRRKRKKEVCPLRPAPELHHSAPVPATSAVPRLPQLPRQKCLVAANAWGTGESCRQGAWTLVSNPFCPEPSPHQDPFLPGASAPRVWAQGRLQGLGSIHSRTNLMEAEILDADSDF

As for `C[C@H]1COC(=O)[C@@H](N)CC/C=C/C[C@@H](CC(=O)N(CCO)Cc2ccccc2)C(=O)N1`, the Activity result in [1] is “Dose-dependent effect”; in [3] it was “Non-toxic”. Further, the inhibition result in series [2] is “Active”.

With `CC1=C2C[C@H]3[C@@H](CC=C4C[C@@H](O)CC[C@@]43C)[C@@H]2CC[C@]12O[C@@H]1C[C@H](C)CN[C@H]1[C@H]2C`, the inhibition result in [4] and in [5] was “Active” throughout.

In the case of `O=C(C[C@@H]1C/C=C/CCC(=O)O[C@H](c2ccccc2)CNC1=O)NCc1ccc(Cl)cc1` [ROBOTNIKININ], in series [1], the negative logarithm of the Kd (pKd) is 5.51. For the same molecule, the inhibition entry in series [2] is “Dose-dependent effect”. Besides, in series [3], the Activity result is given as “Non-toxic”. For the same molecule, the inhibition result in series [6], in series [7], in [8], in [9], in series [11] and in series [12] was “Active” throughout. In addition, the inhibition entry in [17] and in series [18] was “Active” each time. The inhibition result in series [10] and in series [19] was “inactive” in each case. The outcome in [13], in series [14], in series [15], in series [16] and in series [20] was inactive.

(Values after ChEMBL document CHEMBL1212710, “A small molecule that binds Hedgehog and blocks its signaling in human cells” (Nat Chem Biol, 2009).)
